Experimental data: ChEMBL document CHEMBL2375359, “Synthesis and antibacterial evaluation of novel pleuromutilin derivatives” (2013)
In brackets after ≈: the same amount, converted by molar mass.

The compounds below were run on Staphylococcus aureus (assay: Antibacterial activity against methicillin-resistant Staphylococcus aureus at 320 ug/ml after 24 hrs by Oxford cup assay). Conditions: read-out: IZ.
Type: functional
In short: (§1)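 Oxford cup diffusion: clinical isolate inoculum in 0.9% saline set by McFarland standard, spread evenly on nutrient agar. Cups placed equidistant on the surface and filled with compound solutions prepared as for the agar dilution test, at several concentrations. Inhibition zone measured after 24 h at 37 °C.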
`C=C[C@]1(C)C[C@@H](OC(=O)CSC(C)(C)CNC(=O)c2ccc(Cl)cc2)[C@]2(C)[C@H](C)CC[C@]3(CCC(=O)[C@H]32)[C@@H](C)[C@@H]1O` gave a zone of inhibition at 320 µg/mL of 14.6 mm.
With `C=C[C@]1(C)C[C@@H](OC(=O)CSC(C)(C)CNC(=O)c2ccc(N)cc2)[C@]2(C)[C@H](C)CC[C@]3(CCC(=O)[C@H]32)[C@@H](C)[C@@H]1O` the zone of inhibition at 320 µg/mL was 22.2 mm.

Each compound was assayed on Streptococcus agalactiae (assay: Antibacterial activity against Streptococcus agalactiae after 48 hrs by agar dilution method). Conditions: not given.
Type: functional
In short: (§2)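 Agar dilution per NCCLS on clinical isolates. 2-fold serial dilutions of compound (2 mL) mixed into 18 mL hot Mueller-Hinton agar. Inoculum from blood slants, adjusted to approx. 10⁵–10⁶ cfu/mL in sterile 0.90% NaCl, then spotted onto the plates. Incubated 36.5 °C, 48 h. MIC is the lowest concentration giving complete growth inhibition. Run in triplicate at pH 7.40.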
`C=C[C@]1(C)C[C@@H](OC(=O)CSC(C)(C)CNC(=O)c2ccc(Cl)cc2)[C@]2(C)[C@H](C)CC[C@]3(CCC(=O)[C@H]32)[C@@H](C)[C@@H]1O` gave an MIC of 4 µg/mL (≈ 6.62 µM).
`C=C[C@]1(C)C[C@@H](OC(=O)CSC(C)(C)CNC(=O)c2ccc(N)cc2)[C@]2(C)[C@H](C)CC[C@]3(CCC(=O)[C@H]32)[C@@H](C)[C@@H]1O` showed an MIC of 0.5 µg/mL (≈ 0.855 µM).

The compounds below were run on Staphylococcus epidermidis (assay: Antibacterial activity against methicillin-resistant Staphylococcus epidermidis at 80 ug/ml after 24 hrs by Oxford cup assay). Conditions: read-out: IZ.
Type: functional
In short: as §1
In the case of `C=C[C@]1(C)C[C@@H](OC(=O)CSC(C)(C)CNC(=O)c2ccc(Cl)cc2)[C@]2(C)[C@H](C)CC[C@]3(CCC(=O)[C@H]32)[C@@H](C)[C@@H]1O`, the zone of inhibition at 80 µg/mL is reported as 8.72 mm.
In the case of `C=C[C@]1(C)C[C@@H](OC(=O)CSC(C)(C)CNC(=O)c2ccc(N)cc2)[C@]2(C)[C@H](C)CC[C@]3(CCC(=O)[C@H]32)[C@@H](C)[C@@H]1O`, the zone of inhibition at 80 µg/mL is reported as 17.3 mm.

The compounds below were run on Escherichia coli (assay: Antibacterial activity against Escherichia coli at 160 ug/ml after 24 hrs by Oxford cup assay). Conditions: read-out: IZ.
Type: functional
In short: (§3)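 Oxford cup diffusion with clinical isolates. Inoculum made in 0.9% saline to a McFarland standard and spread evenly on nutrient agar. Compound solutions, prepared as for the agar dilution test, were added at the stated concentration to Oxford cups set equidistant on the agar surface. Inhibition zones were measured after 24 h at 37 °C.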
`C=C[C@]1(C)C[C@@H](OC(=O)CSC(C)(C)CNC(=O)c2ccc(Cl)cc2)[C@]2(C)[C@H](C)CC[C@]3(CCC(=O)[C@H]32)[C@@H](C)[C@@H]1O` showed a zone of inhibition at 160 µg/mL of 12.9 mm.
For `C=C[C@]1(C)C[C@@H](OC(=O)CSC(C)(C)CNC(=O)c2ccc(N)cc2)[C@]2(C)[C@H](C)CC[C@]3(CCC(=O)[C@H]32)[C@@H](C)[C@@H]1O`, the zone of inhibition at 160 µg/mL was 17.8 mm.

These compounds were tested on Streptococcus agalactiae (assay: Antibacterial activity against Streptococcus agalactiae at 80 ug/ml after 24 hrs by Oxford cup assay). Conditions: read-out: IZ.
Type: functional
In short: as §3
With `C=C[C@]1(C)C[C@@H](OC(=O)CSC(C)(C)CNC(=O)c2ccc(Cl)cc2)[C@]2(C)[C@H](C)CC[C@]3(CCC(=O)[C@H]32)[C@@H](C)[C@@H]1O` the zone of inhibition at 80 µg/mL was 10.8 mm.
`C=C[C@]1(C)C[C@@H](OC(=O)CSC(C)(C)CNC(=O)c2ccc(N)cc2)[C@]2(C)[C@H](C)CC[C@]3(CCC(=O)[C@H]32)[C@@H](C)[C@@H]1O` gave a zone of inhibition at 80 µg/mL of 10.9 mm.

What follows are compounds tested on Escherichia coli (assay: Antibacterial activity against Escherichia coli after 48 hrs by agar dilution method). Conditions: not given.
Type: functional
In short: as §2
Compound `C=C[C@]1(C)C[C@@H](OC(=O)CSC(C)(C)CNC(=O)c2ccc(Cl)cc2)[C@]2(C)[C@H](C)CC[C@]3(CCC(=O)[C@H]32)[C@@H](C)[C@@H]1O` has an MIC of 2 µg/mL (≈ 3.31 µM).
`C=C[C@]1(C)C[C@@H](OC(=O)CSC(C)(C)CNC(=O)c2ccc(N)cc2)[C@]2(C)[C@H](C)CC[C@]3(CCC(=O)[C@H]32)[C@@H](C)[C@@H]1O` was tested, and the MIC was 2 µg/mL (≈ 3.42 µM).

Each compound was assayed on Escherichia coli (assay: Antibacterial activity against Escherichia coli at 80 ug/ml after 24 hrs by Oxford cup assay). Conditions: read-out: IZ.
Type: functional
In short: as §3
`C=C[C@]1(C)C[C@@H](OC(=O)CSC(C)(C)CNC(=O)c2ccc(Cl)cc2)[C@]2(C)[C@H](C)CC[C@]3(CCC(=O)[C@H]32)[C@@H](C)[C@@H]1O` gave a zone of inhibition at 80 µg/mL of 11.8 mm.
In the case of `C=C[C@]1(C)C[C@@H](OC(=O)CSC(C)(C)CNC(=O)c2ccc(N)cc2)[C@]2(C)[C@H](C)CC[C@]3(CCC(=O)[C@H]32)[C@@H](C)[C@@H]1O`, the zone of inhibition at 80 µg/mL is reported as 18.1 mm.

Each compound was assayed on Staphylococcus aureus (assay: Antibacterial activity against methicillin-resistant Staphylococcus aureus after 48 hrs by agar dilution method). Conditions: not given.
Type: functional
In short: (§4)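 Agar dilution per NCCLS: 2-fold serial dilutions incorporated into hot Mueller-Hinton agar. Clinical isolates grown from blood slants, suspended in sterile 0.90% NaCl to about 10⁵–10⁶ cfu/mL, spotted onto plates. Incubation 36.5 °C, 48 h. MIC taken as the lowest concentration giving complete growth inhibition. Run in triplicate at pH 7.40.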
`C=C[C@]1(C)C[C@@H](OC(=O)CSC(C)(C)CNC(=O)c2ccc(Cl)cc2)[C@]2(C)[C@H](C)CC[C@]3(CCC(=O)[C@H]32)[C@@H](C)[C@@H]1O` gave an MIC of 1 µg/mL (≈ 1.65 µM).
In the case of `C=C[C@]1(C)C[C@@H](OC(=O)CSC(C)(C)CNC(=O)c2ccc(N)cc2)[C@]2(C)[C@H](C)CC[C@]3(CCC(=O)[C@H]32)[C@@H](C)[C@@H]1O`, the MIC is reported as 0.25 µg/mL (≈ 0.427 µM).

Each compound was assayed on Staphylococcus aureus (assay: Antibacterial activity against methicillin-resistant Staphylococcus aureus at 80 ug/ml after 24 hrs by Oxford cup assay). Conditions: read-out: IZ.
Type: functional
In short: as §1
`C=C[C@]1(C)C[C@@H](OC(=O)CSC(C)(C)CNC(=O)c2ccc(Cl)cc2)[C@]2(C)[C@H](C)CC[C@]3(CCC(=O)[C@H]32)[C@@H](C)[C@@H]1O` gave a zone of inhibition at 80 µg/mL of 11.8 mm.
`C=C[C@]1(C)C[C@@H](OC(=O)CSC(C)(C)CNC(=O)c2ccc(N)cc2)[C@]2(C)[C@H](C)CC[C@]3(CCC(=O)[C@H]32)[C@@H](C)[C@@H]1O` was tested, and the zone of inhibition at 80 µg/mL was 20.6 mm.

These compounds were tested on Staphylococcus epidermidis (assay: Antibacterial activity against methicillin-resistant Staphylococcus epidermidis at 160 ug/ml after 24 hrs by Oxford cup assay). Conditions: read-out: IZ.
Type: functional
In short: as §1
In the case of `C=C[C@]1(C)C[C@@H](OC(=O)CSC(C)(C)CNC(=O)c2ccc(Cl)cc2)[C@]2(C)[C@H](C)CC[C@]3(CCC(=O)[C@H]32)[C@@H](C)[C@@H]1O`, the zone of inhibition at 160 µg/mL is reported as 12.7 mm.
`C=C[C@]1(C)C[C@@H](OC(=O)CSC(C)(C)CNC(=O)c2ccc(N)cc2)[C@]2(C)[C@H](C)CC[C@]3(CCC(=O)[C@H]32)[C@@H](C)[C@@H]1O` showed a zone of inhibition at 160 µg/mL of 18.1 mm.

Each compound was assayed on Staphylococcus aureus (assay: Antibacterial activity against methicillin-resistant Staphylococcus aureus at 160 ug/ml after 24 hrs by Oxford cup assay). Conditions: read-out: IZ.
Type: functional
In short: as §1
`C=C[C@]1(C)C[C@@H](OC(=O)CSC(C)(C)CNC(=O)c2ccc(Cl)cc2)[C@]2(C)[C@H](C)CC[C@]3(CCC(=O)[C@H]32)[C@@H](C)[C@@H]1O` showed a zone of inhibition at 160 µg/mL of 13.8 mm.
With `C=C[C@]1(C)C[C@@H](OC(=O)CSC(C)(C)CNC(=O)c2ccc(N)cc2)[C@]2(C)[C@H](C)CC[C@]3(CCC(=O)[C@H]32)[C@@H](C)[C@@H]1O` the zone of inhibition at 160 µg/mL was 21.6 mm.

The compounds below were run on Streptococcus agalactiae (assay: Antibacterial activity against Streptococcus agalactiae at 160 ug/ml after 24 hrs by Oxford cup assay). Conditions: read-out: IZ.
Type: functional
In short: as §3
With `C=C[C@]1(C)C[C@@H](OC(=O)CSC(C)(C)CNC(=O)c2ccc(Cl)cc2)[C@]2(C)[C@H](C)CC[C@]3(CCC(=O)[C@H]32)[C@@H](C)[C@@H]1O` the zone of inhibition at 160 µg/mL was 12.1 mm.
With `C=C[C@]1(C)C[C@@H](OC(=O)CSC(C)(C)CNC(=O)c2ccc(N)cc2)[C@]2(C)[C@H](C)CC[C@]3(CCC(=O)[C@H]32)[C@@H](C)[C@@H]1O` the zone of inhibition at 160 µg/mL was 11.6 mm.

These compounds were tested on Streptococcus agalactiae (assay: Antibacterial activity against Streptococcus agalactiae at 320 ug/ml after 24 hrs by Oxford cup assay). Conditions: read-out: IZ.
Type: functional
In short: as §3
Compound `C=C[C@]1(C)C[C@@H](OC(=O)CSC(C)(C)CNC(=O)c2ccc(Cl)cc2)[C@]2(C)[C@H](C)CC[C@]3(CCC(=O)[C@H]32)[C@@H](C)[C@@H]1O` has a zone of inhibition at 320 µg/mL of 14 mm.
Compound `C=C[C@]1(C)C[C@@H](OC(=O)CSC(C)(C)CNC(=O)c2ccc(N)cc2)[C@]2(C)[C@H](C)CC[C@]3(CCC(=O)[C@H]32)[C@@H](C)[C@@H]1O` has a zone of inhibition at 320 µg/mL of 11.4 mm.

The compounds below were run on Escherichia coli (assay: Antibacterial activity against Escherichia coli at 320 ug/ml after 24 hrs by Oxford cup assay). Conditions: read-out: IZ.
Type: functional
In short: as §3
`C=C[C@]1(C)C[C@@H](OC(=O)CSC(C)(C)CNC(=O)c2ccc(Cl)cc2)[C@]2(C)[C@H](C)CC[C@]3(CCC(=O)[C@H]32)[C@@H](C)[C@@H]1O` gave a zone of inhibition at 320 µg/mL of 12.6 mm.
For `C=C[C@]1(C)C[C@@H](OC(=O)CSC(C)(C)CNC(=O)c2ccc(N)cc2)[C@]2(C)[C@H](C)CC[C@]3(CCC(=O)[C@H]32)[C@@H](C)[C@@H]1O`, the zone of inhibition at 320 µg/mL was 18.8 mm.

The compounds below were run on Staphylococcus epidermidis (assay: Antibacterial activity against methicillin-resistant Staphylococcus epidermidis at 320 ug/ml after 24 hrs by Oxford cup assay). Conditions: read-out: IZ.
Type: functional
In short: as §1
`C=C[C@]1(C)C[C@@H](OC(=O)CSC(C)(C)CNC(=O)c2ccc(Cl)cc2)[C@]2(C)[C@H](C)CC[C@]3(CCC(=O)[C@H]32)[C@@H](C)[C@@H]1O` was tested, and the zone of inhibition at 320 µg/mL was 12.4 mm.
`C=C[C@]1(C)C[C@@H](OC(=O)CSC(C)(C)CNC(=O)c2ccc(N)cc2)[C@]2(C)[C@H](C)CC[C@]3(CCC(=O)[C@H]32)[C@@H](C)[C@@H]1O` gave a zone of inhibition at 320 µg/mL of 17.9 mm.

These compounds were tested on Staphylococcus epidermidis (assay: Antibacterial activity against methicillin-resistant Staphylococcus epidermidis after 48 hrs by agar dilution method). Conditions: not given.
Type: functional
In short: as §4
`C=C[C@]1(C)C[C@@H](OC(=O)CSC(C)(C)CNC(=O)c2ccc(Cl)cc2)[C@]2(C)[C@H](C)CC[C@]3(CCC(=O)[C@H]32)[C@@H](C)[C@@H]1O` gave an MIC of 0.5 µg/mL (≈ 0.827 µM).
`C=C[C@]1(C)C[C@@H](OC(=O)CSC(C)(C)CNC(=O)c2ccc(N)cc2)[C@]2(C)[C@H](C)CC[C@]3(CCC(=O)[C@H]32)[C@@H](C)[C@@H]1O` gave an MIC of 0.5 µg/mL (≈ 0.855 µM).
